# From ChEMBL document CHEMBL6177937, “Design, synthesis, and biological evaluation of novel thiazole derivatives as PI3K/mTOR dual inhibitors” (RSC Med Chem, 2024)
# Legend:
# HL-60 [1] = assay: Growth inhibition of human HL-60 cells measured after 48 hrs by SRB assay; assay type: functional; details: for CC50: read-out: LC50 (the source's name)
# Procedure, shortened: (§1)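 NCI 60-line format with five concentrations (10-fold or ½-log serial dilutions) from DMSO stocks in medium with 50 μg/mL gentamicin. Cells preincubated 24 h, then exposed 48 h at 37°C, 5% CO2. Time-zero plates TCA-fixed. SRB absorbance read at 515 nm. GI50 taken from [(Ti−Tz)/(C−Tz)]×100 = 50. Out-of-range values are expressed as > or < the highest or lowest concentration tested.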
# MOLT-4 = assay: Growth inhibition of human MOLT-4 cells measured after 48 hrs by SRB assay; assay type: functional; procedure, shortened: as §1
# RPMI-8226 = assay: Growth inhibition of human RPMI-8226 cells measured after 48 hrs by SRB assay; assay type: functional
# Procedure, shortened: (§2)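 NCI 60-line SRB screen: cells seeded […], grown 24 h at 37°C, 5% CO2, then exposed 48 h to five concentrations (10-fold or ½-log dilutions from DMSO stock). Adherent cells fixed with cold TCA (final 10%), suspension cells with 80% TCA (final 16%); SRB stained, read at 515 nm. GI50 from time-zero, control and treated absorbances.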
# A549 = assay: Growth inhibition of human A549 cells measured after 48 hrs by SRB assay; assay type: functional; procedure, shortened: as §1
# HOP-92 = assay: Growth inhibition of human HOP-92 cells measured after 48 hrs by SRB assay; assay type: functional; procedure, shortened: as §1
# NCI-H23 = assay: Growth inhibition of human NCI-H23 cells measured after 48 hrs by SRB assay; assay type: functional; procedure, shortened: as §1
# NCI-H460 = assay: Growth inhibition of human NCI-H460 cells measured after 48 hrs by SRB assay; assay type: functional; procedure, shortened: as §1
# NCI-H522 = assay: Growth inhibition of human NCI-H522 cells measured after 48 hrs by SRB assay; assay type: functional; procedure, shortened: as §1
# HCC 2998 = assay: Growth inhibition of human HCC 2998 cells measured after 48 hrs by SRB assay; assay type: functional; procedure, shortened: as §1
# HCT-15 = assay: Growth inhibition of human HCT-15 cells measured after 48 hrs by SRB assay; assay type: functional; procedure, shortened: as §1
# HT-29 = assay: Growth inhibition of human HT-29 cells measured after 48 hrs by SRB assay; assay type: functional; procedure, shortened: as §1
# KM12 = assay: Growth inhibition of human KM12 cells measured after 48 hrs by SRB assay; assay type: functional; procedure, shortened: as §1
# SW-620 = assay: Growth inhibition of human SW620 cells measured after 48 hrs by SRB assay; assay type: functional; procedure, shortened: as §2
# SF-295 = assay: Growth inhibition of human SF-295 cells measured after 48 hrs by SRB assay; assay type: functional; details: for CC50: read-out: LC50 (the source's name); procedure, shortened: as §2
# SNB-75 = assay: Growth inhibition of human SNB-75 cells measured after 48 hrs by SRB assay; assay type: functional; procedure, shortened: as §2
# U-251 = assay: Growth inhibition of human U-251 cells measured after 48 hrs by SRB assay; assay type: functional; procedure, shortened: as §2
# LOX IMVI = assay: Growth inhibition of human LOX IMVI cells measured after 48 hrs by SRB assay; assay type: functional; details: for CC50: read-out: LC50 (the source's name); procedure, shortened: as §1
# M14 = assay: Growth inhibition of human M14 cells measured after 48 hrs by SRB assay; assay type: functional; procedure, shortened: as §1
# SK-MEL-2 = assay: Growth inhibition of human SK-MEL-2 cells measured after 48 hrs by SRB assay; assay type: functional; procedure, shortened: as §2
# SK-MEL-28 = assay: Growth inhibition of human SK-MEL-28 cells measured after 48 hrs by SRB assay; assay type: functional; procedure, shortened: as §2
# UACC-257 = assay: Growth inhibition of human UACC-257 cells measured after 48 hrs by SRB assay; assay type: functional; details: for CC50: read-out: LC50 (the source's name); procedure, shortened: as §2
# OVCAR-4 = assay: Growth inhibition of human OVCAR-4 cells measured after 48 hrs by SRB assay; assay type: functional; procedure, shortened: as §1
# OVCAR-8 = assay: Growth inhibition of human OVCAR-8 cells measured after 48 hrs by SRB assay; assay type: functional; procedure, shortened: as §1
# SK-OV-3 = assay: Growth inhibition of human SK-OV-3 cells measured after 48 hrs by SRB assay; assay type: functional; procedure, shortened: as §2
# 786-0 = assay: Growth inhibition of human 786-0 cells measured after 48 hrs by SRB assay; assay type: functional; details: for CC50: read-out: LC50 (the source's name); procedure, shortened: as §1
# CAKI-1 = assay: Growth inhibition of human CAKI-1 cells measured after 48 hrs by SRB assay; assay type: functional; procedure, shortened: as §1
# SN12C = assay: Growth inhibition of human SN12C cells measured after 48 hrs by SRB assay; assay type: functional; procedure, shortened: as §2
# TK-10 = assay: Growth inhibition of human TK-10 cells measured after 48 hrs by SRB assay; assay type: functional; procedure, shortened: as §2
# DU-145 = assay: Growth inhibition of human DU-145 cells measured after 48 hrs by SRB assay; assay type: functional; procedure, shortened: as §1
# T47D = assay: Growth inhibition of human T47D cells measured after 48 hrs by SRB assay; assay type: functional; procedure, shortened: as §2
# MDA-MB-468 = assay: Growth inhibition of human MDA-MB-468 cells measured after 48 hrs by SRB assay; assay type: functional; procedure, shortened: as §1
# HL-60 [2] = assay: Cytotoxicity against human HL-60 cells assessed as reduction in cell viability measured after 24 hrs by MTT assay; assay type: functional, cell-based; details: HL-60, 24 h
# Procedure, shortened: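 MTT viability with 24 h incubation in 96-well plates. Five semi-log concentrations from 0.01 to 100 μM. Formazan absorbance read at 570 nm, with 690 nm background subtracted. Run in triplicate. IC50 obtained by sigmoidal dose-response fitting. Cells are leukemia HL-60(TB) and normal lymphocytes (PCS-800-017).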
# HL-60 [3] = assay: Induction of apoptosis in human HL-60 cells assessed as late apoptotic cells measured after 24 hrs by Annexin-V/propidium iodide staining based flow cytometry (reference value: 0.61%); assay type: functional
# HL-60 [4] = assay: Induction of apoptosis in human HL-60 cells assessed as necrotic cells measured after 24 hrs by Annexin-V/propidium iodide staining based flow cytometry (reference value: 0.61%); assay type: functional
# HL-60 [5] = assay: Induction of apoptosis in human HL-60 cells assessed as increase in caspase-3 level measured after 24 hrs by ELISA relative to control
smiles,measurement,setting,value
O=[N+]([O-])c1cc(/C=N/Nc2nc(-c3ccc(Cl)cc3)cs2)ccc1Cl,GI50,HL-60 [1],2.29 µM
same,TGI,HL-60 [1],7.43 µM
same,CC50,HL-60 [1],> 100 µM
same,GI50,MOLT-4,3.43 µM
same,TGI,MOLT-4,24.1 µM
same,GI50,RPMI-8226,2.31 µM
same,TGI,RPMI-8226,6.29 µM
same,GI50,A549,78.4 µM
same,TGI,A549,> 100 µM
same,GI50,HOP-92,2.59 µM
same,TGI,HOP-92,10.8 µM
same,GI50,NCI-H23,12.5 µM
same,TGI,NCI-H23,40.9 µM
same,GI50,NCI-H460,13.6 µM
same,TGI,NCI-H460,26.5 µM
same,GI50,NCI-H522,9.45 µM
same,TGI,NCI-H522,67.6 µM
same,GI50,HCC 2998,1.87 µM
same,TGI,HCC 2998,3.55 µM
same,GI50,HCT-15,13.1 µM
same,TGI,HCT-15,42.1 µM
same,GI50,HT-29,3.6 µM
same,TGI,HT-29,15.4 µM
same,GI50,KM12,1.88 µM
same,TGI,KM12,3.58 µM
same,GI50,SW-620,18.3 µM
same,TGI,SW-620,43.1 µM
same,GI50,SF-295,14.9 µM
same,TGI,SF-295,28.3 µM
same,CC50,SF-295,53.8 µM
same,GI50,SNB-75,14.8 µM
same,TGI,SNB-75,40.1 µM
same,GI50,U-251,4.37 µM
same,TGI,U-251,17 µM
same,GI50,LOX IMVI,3.91 µM
same,TGI,LOX IMVI,> 100 µM
same,CC50,LOX IMVI,> 100 µM
same,GI50,M14,17 µM
same,TGI,M14,45.6 µM
same,GI50,SK-MEL-2,24 µM
same,TGI,SK-MEL-2,81.5 µM
same,GI50,SK-MEL-28,17.2 µM
same,TGI,SK-MEL-28,46.4 µM
same,GI50,UACC-257,7.52 µM
same,TGI,UACC-257,22 µM
same,CC50,UACC-257,51.6 µM
same,GI50,OVCAR-4,8.25 µM
same,TGI,OVCAR-4,35.9 µM
same,GI50,OVCAR-8,14.9 µM
same,TGI,OVCAR-8,54.1 µM
same,GI50,SK-OV-3,21.8 µM
same,TGI,SK-OV-3,65 µM
same,GI50,786-0,19.8 µM
same,TGI,786-0,61.3 µM
same,CC50,786-0,> 100 µM
same,GI50,CAKI-1,14.6 µM
same,TGI,CAKI-1,32.1 µM
same,GI50,SN12C,15.1 µM
same,TGI,SN12C,61.5 µM
same,GI50,TK-10,28.1 µM
same,TGI,TK-10,84 µM
same,GI50,DU-145,1.63 µM
same,TGI,DU-145,3.07 µM
same,GI50,T47D,1.8 µM
same,TGI,T47D,3.81 µM
same,GI50,MDA-MB-468,1.54 µM
same,TGI,MDA-MB-468,3.01 µM
same,IC50,HL-60 [2],2.29 µM
same,Activity,HL-60 [3],17.92%
same,Activity,HL-60 [4],3.64%
same,fold change (FC),HL-60 [5],3.48
CCOc1cc(/C=N/Nc2nc(-c3cccc([N+](=O)[O-])c3)cs2)ccc1O,GI50,HL-60 [1],2.32 µM
same,TGI,HL-60 [1],7.84 µM
same,CC50,HL-60 [1],> 100 µM
same,GI50,MOLT-4,1.74 µM
same,TGI,MOLT-4,5.94 µM
same,GI50,RPMI-8226,3.03 µM
same,TGI,RPMI-8226,> 100 µM
same,GI50,A549,3.45 µM
same,TGI,A549,14.1 µM
same,GI50,HOP-92,3.2 µM
same,TGI,HOP-92,30.9 µM
same,GI50,NCI-H23,1.99 µM
same,TGI,NCI-H23,5.14 µM
same,GI50,NCI-H460,2.4 µM
same,TGI,NCI-H460,5.81 µM
same,GI50,NCI-H522,1.85 µM
same,TGI,NCI-H522,4.21 µM
same,GI50,HCC 2998,3.43 µM
same,TGI,HCC 2998,19.8 µM
same,GI50,HCT-15,2.86 µM
same,TGI,HCT-15,11.8 µM
same,GI50,HT-29,33.7 µM
same,TGI,HT-29,> 100 µM
same,GI50,KM12,1.94 µM
same,TGI,KM12,3.63 µM
same,GI50,SW-620,3.53 µM
same,TGI,SW-620,11.6 µM
same,GI50,SF-295,2 µM
same,TGI,SF-295,4.28 µM
same,CC50,SF-295,9.16 µM
same,GI50,SNB-75,2.72 µM
same,TGI,SNB-75,13.1 µM
same,GI50,U-251,3.08 µM
same,TGI,U-251,14.1 µM
same,GI50,LOX IMVI,1.73 µM
same,TGI,LOX IMVI,3.59 µM
same,CC50,LOX IMVI,7.46 µM
same,GI50,M14,1.85 µM
same,TGI,M14,3.89 µM
same,GI50,SK-MEL-2,2.48 µM
same,TGI,SK-MEL-2,6.75 µM
same,GI50,SK-MEL-28,2.27 µM
same,TGI,SK-MEL-28,5.97 µM
same,GI50,UACC-257,1.71 µM
same,TGI,UACC-257,3.23 µM
same,CC50,UACC-257,6.08 µM
same,GI50,OVCAR-4,2.41 µM
same,TGI,OVCAR-4,8.05 µM
same,GI50,OVCAR-8,2.84 µM
same,TGI,OVCAR-8,9.63 µM
same,GI50,SK-OV-3,3.36 µM
same,TGI,SK-OV-3,27.8 µM
same,GI50,786-0,2.75 µM
same,TGI,786-0,8.68 µM
same,CC50,786-0,81.8 µM
same,GI50,CAKI-1,2.18 µM
same,TGI,CAKI-1,6.88 µM
same,GI50,SN12C,2.41 µM
same,TGI,SN12C,9.9 µM
same,GI50,TK-10,4.42 µM
same,TGI,TK-10,16.1 µM
same,GI50,DU-145,3.43 µM
same,TGI,DU-145,11.6 µM
same,GI50,T47D,3.69 µM
same,TGI,T47D,16.3 µM
same,GI50,MDA-MB-468,2.17 µM
same,TGI,MDA-MB-468,4.61 µM
same,IC50,HL-60 [2],2.32 µM
same,Activity,HL-60 [3],16.27%
same,Activity,HL-60 [4],4.93%
same,fold change (FC),HL-60 [5],4.61
